Data from ChEMBL document CHEMBL1131440, “Synthesis and potent antifolate activity and cytotoxicity of B-ring deaza analogues of the nonpolyglutamatable dihydrofolate reductase inhibitor Nalpha-(4-amino-4-deoxypteroyl)-Ndelta-hemiphthaloyl- L-ornithine (PT523)” (J Med Chem, 1998).

How the values were obtained:
[1] = Compound was tested for in vitro antitumor activity, using SCC25 human head and neck squamous carcinoma cells; assay type: functional; conditions: SCC-25
Outline: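 Clonogenic assay: SCC25 cells exposed to graded drug concentrations for 72 h at 37 °C, 5% CO2, in DMEM with 10% FBS and hydrocortisone ([…]). Then replated as single cells at drug-dependent densities and grown in drug-free medium 10-14 days. Colonies stained with crystal violet; only colonies of ≥50 cells scored. IC50 is mean ± SD of ≥3 assays on different days.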

COLO 205 = assay: Compound was evaluated for in vitro activity against COLO 205 Colon cell lines (Human tumor cells ); assay type: functional, cell-based
Outline: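 Total protein then stained with sulforhodamine B following the standard NCI protocol. Data supplied by the NCI Developmental Therapeutics Program.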

KM12 = assay: Compound was evaluated for in vitro activity against KM-12 Colon cell lines (Human tumor cells ); assay type: functional, cell-based
Outline: (§1)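 NCI Developmental Therapeutics Program human tumor cell panel; drug exposure in 96-well plates for the last 48 h of a 72-h incubation, then cells stained for total protein with sulforhodamine B per the standard NCI protocol. Data supplied by NCI.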

MDA-MB-435 = assay: Compound was evaluated for in vitro activity against MDA-MB-435 breast cancer cell lines (Human tumor cells ); assay type: functional, cell-based; outline: as §1
NCI-H522 = assay: Compound was evaluated for in vitro activity against NCI-H522 lung cancer cell lines (Human tumor cells ); assay type: functional, cell-based; outline: as §1
SR = assay: Compound was evaluated for in vitro activity against SR leukemia cell lines (Human tumor cells ); assay type: functional, cell-based; outline: as §1
K562 = assay: Compound was evaluated for in vitro activity against K562 leukemia cell lines (Human tumor cells ); assay type: functional, cell-based; outline: as §1
HL-60 = assay: Compound was evaluated for in vitro activity against HL-60(TB) leukemia cell lines (Human tumor cells ); assay type: functional, cell-based; outline: as §1
TK-10 = assay: Compound was evaluated for in vitro activity against TK-10 kidney cell lines (Human tumor cells ); assay type: functional, cell-based; outline: as §1
BT-549 = assay: Compound was evaluated for in vitro activity against BT-549 breast cancer cell lines (Human tumor cells ); assay type: functional, cell-based; outline: as §1
RPMI-8226 = assay: Compound was evaluated for in vitro activity against RPMI-8226 leukemia cell lines (Human tumor cells ); assay type: functional, cell-based; outline: as §1
EKVX = assay: Compound was evaluated for in vitro activity against EKVX lung cancer cell lines (Human tumor cells ); assay type: functional, cell-based; outline: as §1
Malme-3M = assay: Compound was evaluated for in vitro activity against MALME-3M Melanoma cell lines (Human tumor cells ); assay type: functional, cell-based; outline: as §1
HOP-92 = assay: Compound was evaluated for in vitro activity against HOP-92 lung cancer cell lines (Human tumor cells ); assay type: functional, cell-based; outline: as §1
SF-295 = assay: Compound was evaluated for in vitro activity against SF-295 CNS cell lines (Human tumor cells ); assay type: functional, cell-based; outline: as §1
MOLT-4 = assay: Compound was evaluated for in vitro activity against MOLT-4 leukemia cell lines (Human tumor cells ); assay type: functional, cell-based; outline: as §1
PC-3 = assay: Compound was evaluated for in vitro activity against PC-3 prostate cell lines (Human tumor cells ); assay type: functional, cell-based; outline: as §1
CCRF-CEM = assay: Compound was evaluated for in vitro activity against CCRF-CEM leukemia cell lines (Human tumor cells ); assay type: functional, cell-based; outline: as §1
SK-MEL-2 = assay: Compound was evaluated for in vitro activity against SK-MEL-2 Melanoma cell lines (Human tumor cells ); assay type: functional, cell-based; outline: as §1
IGROV-1 = assay: Compound was evaluated for in vitro activity against IGROV1 Ovary cell lines (Human tumor cells ); assay type: functional, cell-based; outline: as §1
T47D = assay: Compound was evaluated for in vitro activity against T-47D breast cancer cell lines (Human tumor cells ); assay type: functional, cell-based; outline: as §1
OVCAR-5 = assay: Compound was evaluated for in vitro activity against OVCAR-5 Ovary cell lines (Human tumor cells ); assay type: functional, cell-based; outline: as §1
NCI-H226 = assay: Compound was evaluated for in vitro activity against NCI-H226 lung cancer cell lines (Human tumor cells ); assay type: functional, cell-based; outline: as §1
RXF 393 = assay: Compound was evaluated for in vitro activity against RXF-393 kidney cell lines (Human tumor cells ); assay type: functional, cell-based; outline: as §1
A549 = assay: Compound was evaluated for in vitro activity against A549/ATCC lung cancer cell lines (Human tumor cells )
SNB- = assay: Compound was evaluated for in vitro activity against […] CNS cell lines (Human tumor cells ); assay type: functional, cell-based; outline: as §1
OVCAR-4 = assay: Compound was evaluated for in vitro activity against OVCAR-4 Ovary cell lines (Human tumor cells ); assay type: functional, cell-based; outline: as §1
HCC 2998 = assay: Compound was evaluated for in vitro activity against HCC2998 Colon cell lines (Human tumor cells ); assay type: functional, cell-based; outline: as §1
Hs-578T = assay: Compound was evaluated for in vitro activity against Hs 578.T breast cancer cell lines (Human tumor cells ); assay type: functional, cell-based; outline: as §1
M14 = assay: Compound was evaluated for in vitro activity against M14 Melanoma cell lines (Human tumor cells ); assay type: functional, cell-based; outline: as §1
U-251 = assay: Compound was evaluated for in vitro activity against U251 CNS cell lines (Human tumor cells ); assay type: functional, cell-based; outline: as §1
SK-MEL-28 = assay: Compound was evaluated for in vitro activity against SK-MEL28 Melanoma cell lines (Human tumor cells ); assay type: functional, cell-based; outline: as §1
DU-145 = assay: Compound was evaluated for in vitro activity against DU-145 prostate cell lines (Human tumor cells ); assay type: functional, cell-based; outline: as §1
UACC-257 = assay: Compound was evaluated for in vitro activity against UACC-257 Melanoma cell lines (Human tumor cells ); assay type: functional, cell-based; outline: as §1
A498 = assay: Compound was evaluated for in vitro activity against A498 kidney cell lines (Human tumor cells ); assay type: functional, cell-based; outline: as §1

## Nc1nc(N)c2cc(CNc3ccc(C(=O)NC(CCCNC(=O)c4ccccc4C(=O)O)C(=O)O)cc3)ccc2n1 (stereo unspecified)
[1]
  IC50: 0.61 nM

## CN(Cc1cnc2nc(N)nc(N)c2n1)c1ccc(C(=O)N[C@@H](CCC(=O)O)C(=O)O)cc1 [METHOTREXATE]
COLO 205
  IC50: 870 nM
KM12
  IC50: 33 nM
MDA-MB-435
  IC50: > 1000 nM
NCI-H522
  IC50: 450 nM
SR
  IC50: 33 nM
K562
  IC50: 26 nM
HL-60
  IC50: 39 nM
TK-10
  IC50: > 1000 nM
BT-549
  IC50: > 1000 nM
RPMI-8226
  IC50: 33 nM
EKVX
  IC50: > 1000 nM
Malme-3M
  IC50: > 1000 nM
HOP-92
  IC50: > 1000 nM
SF-295
  IC50: 36 nM
MOLT-4
  IC50: 28 nM
PC-3
  IC50: 27 nM
CCRF-CEM
  IC50: 29 nM
SK-MEL-2
  IC50: > 1000 nM
IGROV-1
  IC50: 65 nM
T47D
  IC50: > 1000 nM
OVCAR-5
  IC50: 980 nM
NCI-H226
  IC50: > 1000 nM
RXF 393
  IC50: > 1000 nM
A549
  IC50: 33 nM
SNB-
  IC50: > 1000 nM
OVCAR-4
  IC50: > 1000 nM
HCC 2998
  IC50: 110 nM
Hs-578T
  IC50: > 1000 nM
M14
  IC50: 32 nM
U-251
  IC50: 63 nM
SK-MEL-28
  IC50: > 1000 nM
DU-145
  IC50: 45 nM
[1]
  IC50: 15 nM
UACC-257
  IC50: 790 nM
A498
  IC50: > 1000 nM
